Data on three molecules can be found in ChEMBL document CHEMBL5696442, “Discovery of type II inhibitors of TGFβ-activated kinase 1 (TAK1) and mitogen-activated protein kinase kinase kinase kinase 2 (MAP4K2)” (J Med Chem, 2015).

Calls of active or inactive are those of the source. No cut-off for these calls is given here.

Test [1] has as its target Casein kinase I isoform delta (Homo sapiens) (UniProt P48730). Briefly: Inhibition of CSNK1D (unknown origin) at 1 uM by Ambit Kinomescan binding assay relative to control. In outline: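 In vitro ATP-site competition binding assay against a panel of over 420 kinases (KinomeScan), with compound tested at 10 or 1 μM.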
Test [2] concerns the target STE20/SPS1-related proline-alanine-rich protein kinase (Homo sapiens) (UniProt Q9UEW8). In words: Inhibition of STK39 (unknown origin) at 1 uM by Ambit Kinomescan binding assay relative to control.
Test [3] addresses T1, Atrial natriuretic peptide receptor 2 (Homo sapiens) (UniProt P20594).
T1 sequence (whole entry): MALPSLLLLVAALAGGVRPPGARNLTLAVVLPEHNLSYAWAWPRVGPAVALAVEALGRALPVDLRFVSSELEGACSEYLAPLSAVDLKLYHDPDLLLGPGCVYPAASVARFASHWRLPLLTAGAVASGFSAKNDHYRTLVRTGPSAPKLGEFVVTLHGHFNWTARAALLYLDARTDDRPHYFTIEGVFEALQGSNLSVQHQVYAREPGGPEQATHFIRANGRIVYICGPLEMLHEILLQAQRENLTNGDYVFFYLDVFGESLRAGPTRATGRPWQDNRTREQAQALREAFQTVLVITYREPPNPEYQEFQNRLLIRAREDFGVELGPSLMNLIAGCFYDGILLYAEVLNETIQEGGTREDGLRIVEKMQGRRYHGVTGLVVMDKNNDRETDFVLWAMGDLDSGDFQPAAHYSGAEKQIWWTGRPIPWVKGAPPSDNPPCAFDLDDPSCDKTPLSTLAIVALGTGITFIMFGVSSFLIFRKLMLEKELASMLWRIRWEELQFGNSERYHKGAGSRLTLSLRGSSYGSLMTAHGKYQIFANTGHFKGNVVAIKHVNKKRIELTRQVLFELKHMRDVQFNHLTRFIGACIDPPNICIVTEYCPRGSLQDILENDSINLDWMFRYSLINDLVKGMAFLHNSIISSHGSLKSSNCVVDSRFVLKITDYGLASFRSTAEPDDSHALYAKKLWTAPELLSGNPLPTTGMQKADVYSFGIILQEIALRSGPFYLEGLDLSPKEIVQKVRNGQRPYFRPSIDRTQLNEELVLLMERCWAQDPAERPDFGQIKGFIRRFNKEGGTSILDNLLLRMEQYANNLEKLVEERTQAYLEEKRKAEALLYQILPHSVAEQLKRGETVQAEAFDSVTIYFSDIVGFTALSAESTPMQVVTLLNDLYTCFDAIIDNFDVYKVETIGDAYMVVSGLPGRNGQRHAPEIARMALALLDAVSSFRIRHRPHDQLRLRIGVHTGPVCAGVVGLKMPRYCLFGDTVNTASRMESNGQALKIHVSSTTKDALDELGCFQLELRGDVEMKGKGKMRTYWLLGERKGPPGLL
Briefly: Inhibition of ANPb Lys2 labeling site in human A-375 cells at 0.05 uM by KiNativ Profiling analysis relative to control. The test is classed as cell-based.

In test [4] the target is Serine/threonine-protein kinase 16 (Homo sapiens) (UniProt O75716). In words: Inhibition of MPSK1 Lys2 labeling site in human A-375 cells at 0.05 uM by KiNativ Profiling analysis relative to control. The test is classed as cell-based.
Test [5] deals with Casein kinase I isoform alpha-like (Homo sapiens) (UniProt Q8N752). Briefly: Inhibition of CSNK1A1L (unknown origin) at 10 uM by Ambit Kinomescan binding assay.
In test [6] the target is T2, Mitogen-activated protein kinase kinase kinase 6 (Homo sapiens) (UniProt O95382).
T2 sequence (whole entry): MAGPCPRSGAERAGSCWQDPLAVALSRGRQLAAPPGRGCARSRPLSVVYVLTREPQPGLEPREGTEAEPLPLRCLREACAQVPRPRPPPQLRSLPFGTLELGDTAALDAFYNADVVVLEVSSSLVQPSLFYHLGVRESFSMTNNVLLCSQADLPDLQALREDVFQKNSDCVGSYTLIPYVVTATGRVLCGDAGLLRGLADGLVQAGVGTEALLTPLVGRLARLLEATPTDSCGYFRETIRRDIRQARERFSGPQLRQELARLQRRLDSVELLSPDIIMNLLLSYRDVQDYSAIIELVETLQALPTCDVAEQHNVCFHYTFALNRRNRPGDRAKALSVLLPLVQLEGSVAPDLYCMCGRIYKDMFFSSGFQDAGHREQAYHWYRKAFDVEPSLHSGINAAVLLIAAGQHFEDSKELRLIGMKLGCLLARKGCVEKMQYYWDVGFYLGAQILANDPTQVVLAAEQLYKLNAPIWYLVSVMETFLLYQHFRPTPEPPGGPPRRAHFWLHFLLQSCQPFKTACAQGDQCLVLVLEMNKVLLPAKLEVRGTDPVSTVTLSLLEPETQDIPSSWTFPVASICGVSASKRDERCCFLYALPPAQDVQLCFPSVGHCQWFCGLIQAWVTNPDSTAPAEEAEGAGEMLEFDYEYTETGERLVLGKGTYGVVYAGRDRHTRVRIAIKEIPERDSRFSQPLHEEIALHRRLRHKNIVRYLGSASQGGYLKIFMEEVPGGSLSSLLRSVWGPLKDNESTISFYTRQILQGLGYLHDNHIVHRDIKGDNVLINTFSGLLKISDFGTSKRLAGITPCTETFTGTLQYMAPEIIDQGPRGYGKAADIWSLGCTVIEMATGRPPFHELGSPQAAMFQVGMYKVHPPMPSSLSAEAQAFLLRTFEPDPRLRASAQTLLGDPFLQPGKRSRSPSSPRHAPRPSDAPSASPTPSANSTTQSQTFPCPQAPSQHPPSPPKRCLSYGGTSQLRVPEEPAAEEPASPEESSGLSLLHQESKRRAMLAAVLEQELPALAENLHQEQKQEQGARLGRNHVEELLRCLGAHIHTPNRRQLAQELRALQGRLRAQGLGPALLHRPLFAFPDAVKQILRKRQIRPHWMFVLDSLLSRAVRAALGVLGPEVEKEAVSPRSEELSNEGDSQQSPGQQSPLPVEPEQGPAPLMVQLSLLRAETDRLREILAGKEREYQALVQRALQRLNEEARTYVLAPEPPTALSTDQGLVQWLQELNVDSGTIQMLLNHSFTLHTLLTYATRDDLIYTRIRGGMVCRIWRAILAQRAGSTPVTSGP
Briefly: Inhibition of MAP3K6 Lys1 labeling site harbouring IAIKEIPERDSR in human A-375 cells at 5 uM by KiNativ Profiling analysis relative to control. It counts as cell-based.

Test [7] concerns the target TRAF2 and NCK-interacting protein kinase (Homo sapiens) (UniProt Q9UKE5). Briefly: Inhibition of TNIK K1 labeling site in human Huh-7 cells at 10 uM by KiNativ Profiling analysis relative to control. It counts as cell-based.
Test [8] concerns the target Cyclin-dependent kinase 1 (Homo sapiens) (UniProt P06493). Briefly: Inhibition of CDC2 Lys1 labeling site in human Huh-7 cells at 1 uM by KiNativ Profiling analysis relative to control. It counts as cell-based.
Test [9] deals with Cyclin-dependent kinase 18 (Homo sapiens) (UniProt Q07002). In words: Inhibition of PCTAIRE3 Lys1 labeling site in human Huh-7 cells at 1 uM by KiNativ Profiling analysis relative to control. The test is classed as cell-based.

In general, inhibition refers to the relative decrease from the control value, in per cent.

Cyclin-dependent kinase 1 (Homo sapiens), sequence (P06493 whole entry, looked up): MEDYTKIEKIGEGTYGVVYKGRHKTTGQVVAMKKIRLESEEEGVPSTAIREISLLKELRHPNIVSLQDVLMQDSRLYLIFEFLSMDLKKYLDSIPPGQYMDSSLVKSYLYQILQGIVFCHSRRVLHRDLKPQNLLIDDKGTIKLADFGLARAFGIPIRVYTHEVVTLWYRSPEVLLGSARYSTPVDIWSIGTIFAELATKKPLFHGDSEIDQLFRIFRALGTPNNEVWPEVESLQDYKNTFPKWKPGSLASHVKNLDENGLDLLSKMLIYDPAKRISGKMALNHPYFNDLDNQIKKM
Casein kinase I isoform delta (Homo sapiens), sequence (P48730 whole entry, looked up, canonical isoform): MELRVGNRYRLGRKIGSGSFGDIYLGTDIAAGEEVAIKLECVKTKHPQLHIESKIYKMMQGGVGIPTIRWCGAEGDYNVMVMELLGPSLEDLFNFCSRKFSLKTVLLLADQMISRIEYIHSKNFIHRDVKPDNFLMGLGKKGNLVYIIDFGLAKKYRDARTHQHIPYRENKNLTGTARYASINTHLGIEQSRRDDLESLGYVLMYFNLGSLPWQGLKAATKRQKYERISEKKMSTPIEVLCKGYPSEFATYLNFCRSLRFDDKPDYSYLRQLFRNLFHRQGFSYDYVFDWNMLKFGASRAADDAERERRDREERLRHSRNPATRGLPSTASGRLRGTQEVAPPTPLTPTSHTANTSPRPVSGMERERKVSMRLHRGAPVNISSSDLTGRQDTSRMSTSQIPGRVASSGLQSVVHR
Serine/threonine-protein kinase 16 (Homo sapiens), sequence (O75716 whole entry, canonical isoform): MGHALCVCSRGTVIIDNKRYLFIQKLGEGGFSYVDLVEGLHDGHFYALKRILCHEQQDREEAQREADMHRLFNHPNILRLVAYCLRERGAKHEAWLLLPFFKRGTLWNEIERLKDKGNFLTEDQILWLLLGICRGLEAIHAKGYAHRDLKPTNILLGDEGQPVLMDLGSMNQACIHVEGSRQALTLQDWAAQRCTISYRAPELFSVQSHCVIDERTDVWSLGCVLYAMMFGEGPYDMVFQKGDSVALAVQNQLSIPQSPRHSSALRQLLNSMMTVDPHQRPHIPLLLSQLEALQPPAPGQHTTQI
TRAF2 and NCK-interacting protein kinase (Homo sapiens), sequence (Q9UKE5 whole entry, looked up): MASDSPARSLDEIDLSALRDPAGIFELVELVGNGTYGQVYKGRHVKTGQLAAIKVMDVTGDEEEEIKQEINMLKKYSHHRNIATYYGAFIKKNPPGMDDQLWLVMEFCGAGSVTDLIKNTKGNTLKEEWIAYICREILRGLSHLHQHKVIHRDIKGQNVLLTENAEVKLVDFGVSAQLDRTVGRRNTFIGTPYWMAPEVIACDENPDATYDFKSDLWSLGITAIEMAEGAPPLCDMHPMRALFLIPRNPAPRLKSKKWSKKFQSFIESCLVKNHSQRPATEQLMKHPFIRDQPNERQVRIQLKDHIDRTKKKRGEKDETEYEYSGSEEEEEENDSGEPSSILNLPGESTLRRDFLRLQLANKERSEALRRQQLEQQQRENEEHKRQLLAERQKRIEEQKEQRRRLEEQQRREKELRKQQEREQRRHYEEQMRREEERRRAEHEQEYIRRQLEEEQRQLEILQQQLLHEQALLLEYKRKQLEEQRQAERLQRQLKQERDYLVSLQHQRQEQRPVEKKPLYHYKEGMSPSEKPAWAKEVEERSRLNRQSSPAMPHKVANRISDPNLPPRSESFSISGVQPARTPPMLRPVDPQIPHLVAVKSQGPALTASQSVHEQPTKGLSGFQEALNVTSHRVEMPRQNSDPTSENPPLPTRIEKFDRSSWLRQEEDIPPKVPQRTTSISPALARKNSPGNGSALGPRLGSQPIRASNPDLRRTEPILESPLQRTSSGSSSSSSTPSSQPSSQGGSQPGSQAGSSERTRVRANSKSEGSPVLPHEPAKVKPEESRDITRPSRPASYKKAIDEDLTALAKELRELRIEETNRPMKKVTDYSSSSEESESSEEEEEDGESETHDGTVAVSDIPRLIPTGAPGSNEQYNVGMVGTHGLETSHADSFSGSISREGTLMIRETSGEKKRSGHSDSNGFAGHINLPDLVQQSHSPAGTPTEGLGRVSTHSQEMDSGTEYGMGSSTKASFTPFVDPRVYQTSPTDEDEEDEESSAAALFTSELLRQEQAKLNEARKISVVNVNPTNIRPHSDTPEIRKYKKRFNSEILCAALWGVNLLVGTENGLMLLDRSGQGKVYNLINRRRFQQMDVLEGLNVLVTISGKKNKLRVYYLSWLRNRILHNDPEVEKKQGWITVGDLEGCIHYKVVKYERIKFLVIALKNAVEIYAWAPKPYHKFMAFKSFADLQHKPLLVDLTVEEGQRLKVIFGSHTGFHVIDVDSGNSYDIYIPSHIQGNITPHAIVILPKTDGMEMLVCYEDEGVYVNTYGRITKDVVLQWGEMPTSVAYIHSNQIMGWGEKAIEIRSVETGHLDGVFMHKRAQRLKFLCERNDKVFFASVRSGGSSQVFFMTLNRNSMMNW
Cyclin-dependent kinase 18 (Homo sapiens), sequence (Q07002 whole entry): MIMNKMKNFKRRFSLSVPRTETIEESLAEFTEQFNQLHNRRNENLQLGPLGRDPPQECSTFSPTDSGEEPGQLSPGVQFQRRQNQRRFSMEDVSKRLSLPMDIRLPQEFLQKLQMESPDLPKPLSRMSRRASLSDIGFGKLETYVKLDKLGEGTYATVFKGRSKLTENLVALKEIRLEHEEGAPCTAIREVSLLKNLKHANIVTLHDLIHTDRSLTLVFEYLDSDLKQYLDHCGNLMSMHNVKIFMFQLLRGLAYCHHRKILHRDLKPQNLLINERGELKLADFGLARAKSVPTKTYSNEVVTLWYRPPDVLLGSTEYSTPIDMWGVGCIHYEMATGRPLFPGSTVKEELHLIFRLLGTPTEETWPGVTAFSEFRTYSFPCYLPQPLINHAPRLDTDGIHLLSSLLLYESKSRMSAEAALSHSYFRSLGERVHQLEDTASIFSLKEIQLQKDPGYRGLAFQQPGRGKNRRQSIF
Casein kinase I isoform alpha-like (Homo sapiens), sequence (Q8N752 whole entry, canonical isoform): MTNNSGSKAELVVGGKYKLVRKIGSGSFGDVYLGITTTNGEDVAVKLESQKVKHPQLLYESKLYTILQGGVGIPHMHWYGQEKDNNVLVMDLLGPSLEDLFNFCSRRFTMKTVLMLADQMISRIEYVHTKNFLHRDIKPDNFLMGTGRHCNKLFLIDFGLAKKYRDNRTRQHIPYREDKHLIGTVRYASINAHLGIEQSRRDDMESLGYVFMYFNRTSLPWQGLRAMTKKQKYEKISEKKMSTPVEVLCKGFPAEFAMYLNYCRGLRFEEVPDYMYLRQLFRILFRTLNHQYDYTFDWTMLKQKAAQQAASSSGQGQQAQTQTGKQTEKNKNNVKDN

With `CCN1CCN(Cc2ccc(NC(=O)c3ccc(C)c(/C=C/c4cnc5[nH]ccc5c4OC)c3)cc2C(F)(F)F)CC1`, the inhibition is 84% in [1], 70% in [2], -8.7% in test [3] and 14.1% in [4].
As for `CCN1CCN(Cc2ccc(NC(=O)c3ccc(C)c(Oc4ccnc5[nH]ccc45)c3)cc2C(F)(F)F)CC1`, the inhibition result in test [5] was “inactive”. For the same molecule, the inhibition was -3.2% in test [6] and 74.5% in test [7].
With `CNc1cc(Oc2cc(C(=O)Nc3cc(N4CCN(C)CC4)cc(C(F)(F)F)c3)ccc2C)ncn1`, the inhibition was determined as 8.9% in test [8] and 12% in test [9].
